Test [1] relates to Nucleic Acid. Briefly: Apparent binding affinity to herring sperm DNA at 25 degree Celsius in PBS buffer with pH 7.4. It counts as nucleic-acid assay. To be noted: Clupeidae. In a few lines: (§1)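 Spectral titration: drug at 200 µg/mL in PBS pH 7.4 (NaCl 137 mM, KCl 3 mM, Na2HPO4 8 mM, KH2PO4 1.5 mM) titrated with 0.05–2.00 mL highly polymerized herring sperm DNA (2.34 mg/mL in 0.9% NaCl), made to 4.0 mL. Free and bound drug estimated from absorbance at 475 nm; Scatchard plot (nx/Df vs nx) yields Ka and nmax.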

The subject of test [2] is Nucleic Acid. Briefly: Maximal binding (nmax) sites to herring sperm DNA. Estimated from Scatchard plots. It counts as nucleic-acid assay. As to conditions: Clupeidae. In short, it runs like this: as §1

The structures appear in SMILES notation.

With `COc1cccc2c1C(=O)c1c(O)c3c(c(O)c1C2=O)C[C@@](O)(C(C)=O)C[C@@H]3OC1CC(NC(=O)C(N)C(C)C)C(O)C(C)O1` (stereo partly drawn), the Ka with Nucleic Acid [1] turned out to be 110000 M⁻¹. In addition, the Maximal binding in the test on Nucleic Acid [2] is 0.18.

As to `COc1cccc2c1C(=O)c1c(O)c3c(c(O)c1C2=O)C[C@@](O)(C(C)=O)C[C@@H]3O[C@H]1C[C@H](NC(=O)[C@H](C)NC(=O)[C@@H](N)CC(C)C)[C@H](O)[C@H](C)O1`, the Ka with Nucleic Acid [1] was determined as 40000 M⁻¹. For the same compound, the Maximal binding in the test with Nucleic Acid [2] was 0.12.

For `COc1cccc2c1C(=O)c1c(O)c3c(c(O)c1C2=O)C[C@@](O)(C(C)=O)C[C@@H]3OC1CC(NC(=O)C(N)CC(C)C)C(O)C(C)O1` (stereo partly drawn), in the test on Nucleic Acid [1], the Ka stood at 130000 M⁻¹. The Maximal binding in the test on Nucleic Acid [2] was 0.2.

`COc1cccc2c1C(=O)c1c(O)c3c(c(O)c1C2=O)C[C@@](O)(C(C)=O)C[C@@H]3O[C@H]1C[C@H](N)[C@H](O)[C@H](C)O1`: the Ka with Nucleic Acid [1] came out at 310000 M⁻¹. Also, the Maximal binding with Nucleic Acid [2] is 0.16.

Regarding `COc1cccc2c1C(=O)c1c(O)c3c(c(O)c1C2=O)C[C@@](O)(C(C)=O)C[C@@H]3OC1CC(NC(=O)CN)C(O)C(C)O1` (stereo partly drawn), in the test on Nucleic Acid [1], the Ka was 130000 M⁻¹. For the same compound, in the test on Nucleic Acid [2], the Maximal binding was 0.16.

As for `COc1cccc2c1C(=O)c1c(O)c3c(c(O)c1C2=O)C[C@@](O)(C(C)=O)C[C@@H]3OC1CC(NC(=O)C(CC(C)C)NC(=O)CN)C(O)C(C)O1` (stereo partly drawn), in the test on Nucleic Acid [1], the Ka turned out to be 30000 M⁻¹. Further, the Maximal binding in the test with Nucleic Acid [2] was 0.14.

In the case of `COc1cccc2c1C(=O)c1c(O)c3c(c(O)c1C2=O)C[C@@](O)(C(C)=O)C[C@@H]3O[C@H]1C[C@H](NC(=O)[C@H](CC(C)C)NC(=O)[C@H](C)N)[C@H](O)[C@H](C)O1`, the Ka in the test with Nucleic Acid [1] came to 20000 M⁻¹. For the same compound, in the test with Nucleic Acid [2], the Maximal binding was 0.17.

As for `CCC(C)C(N)C(=O)NC1CC(O[C@H]2C[C@](O)(C(C)=O)Cc3c(O)c4c(c(O)c32)C(=O)c2c(OC)cccc2C4=O)OC(C)C1O` (stereo partly drawn), the Ka in the test on Nucleic Acid [1] stood at 110000 M⁻¹. Moreover, the Maximal binding with Nucleic Acid [2] was 0.19.

For `COc1cccc2c1C(=O)c1c(O)c3c(c(O)c1C2=O)C[C@@](O)(C(C)=O)C[C@@H]3O[C@H]1C[C@H](NC(=O)[C@H](C)N)[C@H](O)[C@H](C)O1`, in the test with Nucleic Acid [1], the Ka is 90000 M⁻¹. Besides, in the test with Nucleic Acid [2], the Maximal binding was 0.19.

Source of the values: ChEMBL document CHEMBL1121550, “Amino acid and dipeptide derivatives of daunorubicin. 1. Synthesis, physicochemical properties, and lysosomal digestion” (J Med Chem, 1980).
